In ChEMBL document CHEMBL1131436, “Repaglinide and related hypoglycemic benzoic acid derivatives” (1998):

Key:
Rattus norvegicus [1] = test: Maximum % decrease of blood glucose (deltaBG) was observed within 4 hour after administration orally at 25 mg/kg dose to fasted adult female rats versus a control group; format: functional; conditions: route oral
Method in brief: (§1)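 Female Wistar rats (Chbb THOM, SPF, 200-220 g), fasted 24 h, dosed orally by gavage as suspension in 1.5% Tylose methylcellulose (10 mL/kg). Whole blood from retrobulbar plexus under light halothane, deproteinized with 0.33 M HClO4; glucose by hexokinase/G6PDH, hourly up to 4 h. % decrease vs control group (N = 7), Student's t-test, P ≤ 0.05.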

Rattus norvegicus [2] = test: Maximum % decrease of blood glucose (deltaBG) was observed within 4 hour after administration orally at 0.5 mg/kg dose to fasted adult female rats versus a control group; format: functional; conditions: route oral; method in brief: as §1
Rattus norvegicus [3] = test: Maximum % decrease of blood glucose (deltaBG) was observed within 4 hour after administration orally at 0.1 mg/kg dose to fasted adult female rats versus a control group; format: functional; conditions: route oral; method in brief: as §1
Rattus norvegicus [4] = test: Maximum % decrease of blood glucose (deltaBG) was observed within 4 hour after administration orally at 1 mg/kg dose to fasted adult female rats versus a control group; format: functional; conditions: route oral; method in brief: as §1
Rattus norvegicus [5] = test: Maximum % decrease of blood glucose (deltaBG) was observed within 4 hour after administration orally at 10 mg/kg dose to fasted adult female rats versus a control group; format: functional; conditions: route oral; method in brief: as §1
Rattus norvegicus [6] = test: Maximum % decrease of blood glucose (deltaBG) was observed within 4 hour after administration orally at 25 mg/kg dose to fasted adult female rats versus a control group; NS =' not significant'; format: functional, organism-based; set-up: dose 25 mg/kg; method in brief: as §1
Rattus norvegicus [7] = test: Maximum % decrease of blood glucose (deltaBG) was observed within 4 hour after administration orally at 1 mg/kg dose to fasted adult female rats versus a control group; NS =' not significant'; format: functional, organism-based; set-up: dose 1 mg/kg; method in brief: as §1
Rattus norvegicus [8] = test: Maximum % decrease of blood glucose (deltaBG) was observed within 4 hour after administration orally at 5 mg/kg dose to fasted adult female rats versus a control group; format: functional; conditions: route oral; method in brief: as §1

In the case of `O=C(O)c1ccc(CCNC(=O)c2cc(Cl)ccc2N2CCCC2)cc1`, the “Delta BG” value (Rattus norvegicus [1]) is reported as -18%.

For `CC(C)C(NC(=O)Cc1ccc(C(=O)O)cc1)c1ccccc1N1CCCCC1` (configuration not stated), the “Delta BG” value (Rattus norvegicus [2]) was -18%.

In the case of `CCCCC(NC(=O)Cc1ccc(C(=O)O)c(OCC)c1)c1ccccc1N1CCCCC1` (configuration not stated), the “Delta BG” value (Rattus norvegicus [3]) is reported as -24% and the “Delta BG” value (Rattus norvegicus [2]) is reported as -45%.

With `CCCC(NC(=O)Cc1ccc(C(=O)O)cc1)c1ccccc1OC` (configuration not stated) the “Delta BG” value (Rattus norvegicus [4]) was -21% and the “Delta BG” value (Rattus norvegicus [5]) was -44%.

In the case of `O=C(Cc1ccc(C(=O)O)cc1)NC(c1ccccc1N1CCCCC1)C1CCCCC1` (configuration not stated), the “Delta BG” value (Rattus norvegicus [4]) is reported as -27%.

For `CC(NC(=O)Cc1ccc(C(=O)O)cc1)c1ccccc1N1CCCCCCCC1` (configuration not stated), the “Delta BG” value (Rattus norvegicus [6]) was “Not significant”.

With `CCOc1cc(CC(=O)NC(CC2CCCC2)c2ccccc2N2CCCCC2)ccc1C(=O)O` (configuration not stated) the “Delta BG” value (Rattus norvegicus [3]) was -17%.

`CCCC(c1ccccc1N1CCCCC1)N(C)C(=O)Cc1ccc(C(=O)O)cc1` (configuration not stated) was tested, and the “Delta BG” value (Rattus norvegicus [5]) was -12%.

In the case of `O=C(Cc1ccc(C(=O)O)cc1)NCc1ccccc1N1CCCCC1`, the “Delta BG” value (Rattus norvegicus [5]) is reported as -38%.

In the case of `CCCC(CCCc1ccc(C(=O)O)cc1)c1ccccc1N1CCCCC1` (configuration not stated), the “Delta BG” value (Rattus norvegicus [6]) is reported as “Not significant”.

With `CC1CCN(c2ccccc2C(C)NC(=O)Cc2ccc(C(=O)O)cc2)CC1` (configuration not stated) the “Delta BG” value (Rattus norvegicus [4]) was -27% and the “Delta BG” value (Rattus norvegicus [5]) was -46%.

`CC(NC(=O)Cc1ccc(C(=O)O)cc1)c1cccc(N2CCCCC2)c1` (configuration not stated) was tested, and the “Delta BG” value (Rattus norvegicus [1]) was -15%.

`CCCCCCC(NC(=O)Cc1ccc(C(=O)O)c(OCC)c1)c1ccccc1N1CCCCC1` (configuration not stated) was tested, and the “Delta BG” value (Rattus norvegicus [4]) was -21%.

With `CC1CCCCN1c1ccc(Cl)cc1C(=O)NCCc1ccc(C(=O)O)cc1` (configuration not stated) the “Delta BG” value (Rattus norvegicus [4]) was -16%.

With `CCCC(NC(=O)Cc1ccc(C(=O)O)cc1)c1ccccc1C1=CCCCC1` (configuration not stated) the “Delta BG” value (Rattus norvegicus [5]) was -48% and the “Delta BG” value (Rattus norvegicus [7]) was “Not significant”.

`CC(NC(=O)Cc1ccccc1C(=O)O)c1ccccc1N1CCCCC1` (configuration not stated) was tested, and the “Delta BG” value (Rattus norvegicus [6]) was “Not significant”.

`CC(NC(=O)Cc1ccc(C(=O)O)cc1)c1cc(Cl)ccc1N1CCCCC1C` (configuration not stated) was tested, and the “Delta BG” value (Rattus norvegicus [5]) was -14%.

For `COc1ccccc1C(C)NC(=O)Cc1ccc(C(=O)O)cc1` (configuration not stated), the “Delta BG” value (Rattus norvegicus [5]) was -21%.

`CC(C)(NC(=O)Cc1ccc(C(=O)O)cc1)c1ccccc1N1CCCCC1` was tested, and the “Delta BG” value (Rattus norvegicus [5]) was -34%.

`CCC[C@H](NC(=O)Cc1ccc(C(=O)O)cc1)c1ccccc1N1CCCCC1` was tested, and the “Delta BG” value (Rattus norvegicus [3]) was -29%.

For `CC(NC(=O)Cc1ccc(C(=O)O)cc1)c1ccc(N2CCCCC2)cc1` (configuration not stated), the “Delta BG” value (Rattus norvegicus [6]) was “Not significant”.

With `CCOc1cc(CC(=O)NC(CC2CCC2)c2ccccc2N2CCCCC2)ccc1C(=O)O` (configuration not stated) the “Delta BG” value (Rattus norvegicus [3]) was -27%.

In the case of `O=C(Cc1ccc(C(=O)O)cc1)N[C@H](c1ccccc1)c1ccccc1N1CCCCC1`, the “Delta BG” value (Rattus norvegicus [7]) is reported as “Not significant”.

In the case of `CC(NC(=O)Cc1ccc(C(=O)O)cc1)c1cc(Cl)ccc1N1CCCCC1` (configuration not stated), the “Delta BG” value (Rattus norvegicus [8]) is reported as -18% and the “Delta BG” value (Rattus norvegicus [5]) is reported as -36%.

With `CC1CC(C)CN(c2ccc(Cl)cc2C(=O)NCCc2ccc(C(=O)O)cc2)C1` (stereo in doubt; 5i) the “Delta BG” value (Rattus norvegicus [4]; 1 mg/kg) was -11%.

With `CC1CCN(c2ccc(Cl)cc2C(=O)NCCc2ccc(C(=O)O)cc2)CC1` the “Delta BG” value (Rattus norvegicus [7]) was “Not significant”.

With `CC(NC(=O)Cc1ccc(C(=O)O)cc1)c1cc(Cl)ccc1N1CCCCCCC1` (configuration not stated) the “Delta BG” value (Rattus norvegicus [6]) was “Not significant”.

With `CCCC(NC(=O)Cc1ccc(C(=O)O)cc1)c1ccccc1C1CCCCC1` (configuration not stated) the “Delta BG” value (Rattus norvegicus [4]) was -9% and the “Delta BG” value (Rattus norvegicus [5]) was -31%.

`CCOc1cc(CC(=O)NC(C)c2ccccc2N2CCCCC2)ccc1C(=O)O` (configuration not stated) was tested, and the “Delta BG” value (Rattus norvegicus [3]) was -27%.

With `CC(C)CC(NC(=O)Cc1ccc(C(=O)O)cc1)c1ccccc1N1CCCCC1` (configuration not stated) the “Delta BG” value (Rattus norvegicus [3]) was -30%.

In the case of `CCOc1cc(CC(=O)NC(CC2CC2)c2ccccc2N2CCCCC2)ccc1C(=O)O` (configuration not stated), the “Delta BG” value (Rattus norvegicus [3]) is reported as -37%.

`CCCC(/N=C(\S)Cc1ccc(C(=O)O)cc1)c1ccccc1N1CCCCC1` (configuration not stated) was tested, and the “Delta BG” value (Rattus norvegicus [5]) was -35%.

`COc1cc(CCNC(=O)c2cc(Cl)ccc2N2CCCCCCCC2)ccc1C(=O)O` was tested, and the “Delta BG” value (Rattus norvegicus [4]) was -15%.

For `CCCC(NC(=O)Cc1ccc(C(=O)O)cc1)c1ccccc1` (configuration not stated), the “Delta BG” value (Rattus norvegicus [5]) was -18%.

With `CC(NC(=O)Cc1ccc(C(=O)O)cc1)c1cc(Cl)ccc1N(C)C` (configuration not stated) the “Delta BG” value (Rattus norvegicus [5]) was -20%.

For `CCOc1cc(CCNC(=O)c2cc(Cl)ccc2OC)ccc1C(=O)O`, the “Delta BG” value (Rattus norvegicus [4]) was -8% and the “Delta BG” value (Rattus norvegicus [5]) was -35%.

With `O=C(O)c1ccc(CCNC(=O)c2cc(Cl)ccc2N2CCCCCCC2)cc1` the “Delta BG” value (Rattus norvegicus [4]) was -29%.

`CCOc1cc(CC(=O)NC(CC2CCCCC2)c2ccccc2N2CCCCC2)ccc1C(=O)O` (configuration not stated) was tested, and the “Delta BG” value (Rattus norvegicus [3]) was -23%.

With `O=C(Cc1ccc(C(=O)O)cc1)NC(Cc1ccccc1)c1ccccc1N1CCCCC1` (configuration not stated) the “Delta BG” value (Rattus norvegicus [5]) was -27%.

`CCCC(NC(=O)Cc1ccc(C(=O)O)cc1)c1cc(Cl)ccc1N1CCCCC1` (configuration not stated) was tested, and the “Delta BG” value (Rattus norvegicus [4]) was -17%.
